Shown are actives, neighbours in structure and some others; about 2.3% of the full set was active somewhere.
HIV Env fusion: HIV envelope-mediated fusion inhibition; inhibition, % at 12.3 µM; 360,000 tested, 1.1% active; AID 651610; HeLa-JRFL Env/CEM21 cell fusion, luciferase;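 active = mean replicate inhibition score of at least 50 and every replicate individually at or above 50; inconclusive = only one of the two criteria met; inactive = mean below 50 and not all replicates reaching 50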;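 note: 0% = plate neutral controls and 100% = maraviroc near 300 nM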
EWS-Fli inh: EWS/Fli transcriptional activity inhibition. inhibition, % at 12.6 µM. 350,000 tested, 0.67% active. A673 NR0B1-luciferase reporter, viability-normalised;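 active = mean inhibition of at least 50% after viability correction, with every replicate also passing that limit; inconclusive = mean reaches 50% but only one of two replicates passes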;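 note: firefly luciferase signal divided by Alamar Blue viability fluorescence both relative to DMSO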
PAX8 reporter: PAX8 transcriptional activity inhibition; RMG-I TPO-luciferase reporter, SteadyGlo, 24 h; inhibition, % at 12.6 µM; 360,000 tested, 1.2% active; AID 652154;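 active = mean replicate inhibition at least 60% with every replicate also reaching 60%; inconclusive = only one of the two criteria is met; inactive = mean below 60% and not all replicates reaching 60%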;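 note: luciferase light reporting Pax8 driven TPO promoter activity; plate controls were median of neutral control wells for no effect and mitoxantrone controls for full effect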
F508del corr: correctors of CFTR F508del function in bronchial epithelial cells; CFBE cells, YFP halide quenching; stimulated with forskolin plus potentiator P3; % fluorescence drop versus neutral controls; activity (quench increase), % at 7.58 µM; 350,000 tested, 0.36% active;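 active = mean added fluorescence quench of at least 8% versus neutral control, with both replicates also reaching 8%; inconclusive = only one of the mean or replicate conditions met; inactive = mean below 8% and not both replicates reaching 8%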;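 note: cells transiently co-express mutant CFTR-F508del with the halide-sensitive YFP; corrector assay measuring rescue of mutant channel to the surface after 24 h compound exposure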
FN deposition inh: fibronectin deposition inhibition | 350,000 tested, 0.086% active | inhibition, % at 12.6 µM | AID 743247 | AH1F fibroblasts, Alexa488-fibronectin deposition fluorescence, overnight;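 active = mean inhibition across replicates of 30% or more, regardless of how many single replicates reach that level; inconclusive = mean under 30% yet at least half of replicates reach 30%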;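 note: positive control wells lacked labelled fibronectin entirely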
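Material: AH1F fibroblast monolayer depositing Alexa488-labelled fibronectin into matrix / Amount: 10000 AH1F cells per well / Signal: fluorescence 485/525 nm / Medium: DMEM, 2% serum / Compound: single dose, pinned / Incubation: 1 h cell adhesion before compound, then overnight fibronectin incubation / Reagent: Alexa488-FN, 24 nM final / Read-out: inhibition of fibronectin deposition signal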
PGC1a acetyl inh: lowers PGC1a acetylation signal in U2OS cells; AID 651687; inhibition, % at 15.6 µM; AlphaScreen anti-acetyl-lysine; with virally co-expressed GCN5 acetyltransferase; 350,000 tested, 0.17% active;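 active = every replicate shows inhibition of at least 40%; inconclusive = mean inhibition at least 40% but some replicate below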;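 note: 0% = neutral control wells and 100% = positive control wells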
* hit, by the source's call; ? = inconclusive; . = no result given; ! = not confirmed by another sample; [ ] = another dose, or the depositor's remark.

SMILES	HIV Env fusion	EWS-Fli inh	PAX8 reporter	F508del corr	FN deposition inh	PGC1a acetyl inh
CC1CC(C)CN(CCCNC(=O)c2cc3c(=O)[nH]c4ccccc4c3n2C)C1 (stereo not drawn)	7.7	-0.8	12.1	-1.1	-5.5	.
O=C(N(c1ccccn1)c1ccccn1)C12CC3CC(CC(C3)C1)C2	41.1	2.5	9.0	1.0	-5.2	-1.6
CNC[C@@H]1OCCCC[C@H](C)Oc2ccc(NC(=O)Cc3ccccc3)cc2C(=O)N([C@@H](C)CO)C[C@@H]1C	2.3[16.7 µM]	-6.9	-6.2	-1.5	.	-16.8
COc1ccc(-c2oc3c(c2C(=O)OCCO)C(OCCO)CCC3)cc1 (stereo not drawn)	10.8	-5.0	20.1	-1.6	.	.
O=C1[C@H](Cc2ccc(C(F)(F)F)cc2)CCn2cc(nn2)COC[C@@H]2CCCCN12	.	.	.	.	7.2	.
CC(C)NC(=O)N(C)C[C@@H]1OCCCC[C@H](C)Oc2ccc(NS(=O)(=O)c3ccc(Cl)cc3)cc2C(=O)N([C@@H](C)CO)C[C@@H]1C	-88.7[16.7 µM]	0.6	-1.0	0.5	-5.7	1.6
Cn1c(=O)c(NCCO)c2c3c(cccc31)C(=O)c1ccccc1-2	.	.	.	.	.	-6.6
Fc1ccc(CSc2ccc(-c3ccco3)nn2)cc1	.	-97.0	131.4*	-1.6	-5.1	.
Cn1c(-c2ccccc2)cc2onc(-c3ccccc3)c2c1=O	-74.8	80.7*	13.8	-1.0	-12.3	12.9
COc1ccc(S(=O)(=O)Nc2ccc3c(c2)C(=O)N([C@H](C)CO)C[C@H](C)[C@H](CN(C)C(=O)Nc2ccc(C(F)(F)F)cc2)OCCCC[C@@H](C)O3)cc1	-18.9[16.7 µM]	-1.3	24.7	0.2	-15.2	-13.5
Cc1ccc(S(=O)(=O)Nc2ccc3c(c2)C(=O)N([C@H](C)CO)C[C@H](C)[C@H](CN(C)Cc2ccc(Cl)c(Cl)c2)OCCCC[C@@H](C)O3)cc1	-9.8[16.7 µM]	-18.7	45.4	2.5	-18.4	-10.7
COc1cc2c(c(OC)c1OC)-c1ccc(SC)c(=O)cc1C(NC(=O)C(F)(F)F)CC2 (stereo not drawn)	24.7	45.5	87.0*	2.4	.	6.2
COc1ccc(NC(=O)N(C)C[C@@H]2OCCCC[C@@H](C)Oc3ccc(NS(=O)(=O)c4ccc(Cl)cc4)cc3C(=O)N([C@@H](C)CO)C[C@H]2C)cc1	-22.1[16.7 µM]	3.2	-11.4	-2.0	7.9	-9.9
O=C(C[C@H]1C[C@H]2c3cc(NC(=O)C4CCC4)ccc3O[C@H]2[C@H](CO)O1)NCc1ccc2c(c1)OCO2	81.1*[16.7 µM]	-3.6	10.0	-2.5	6.1	-5.2
CN1C(=O)c2cc(NC(=O)C3CC3)ccc2OC[C@@H]2O[C@@H](CC(=O)NCc3ccccc3F)CC[C@H]21	.	-10.8	-9.2	-4.5	-10.8	.
COc1ccc(NC(=O)N2CCCCN3[C@H](CO)[C@H](c4ccc(C5=CCCC5)cc4)[C@H]3C2)cc1	.	18.4	42.9	-2.9	.	-45.7
COc1ccc(S(=O)(=O)Nc2ccc3c(c2)CC(=O)N([C@@H](C)CO)C[C@H](C)[C@H](CN(C)S(=O)(=O)c2ccc(C)cc2)O3)cc1	96.0*[16.7 µM]	-16.1	71.9*	4.6	.	4.1
C[C@@H]1CCCCO[C@@H](CN(C)Cc2ccccc2)[C@H](C)CN([C@H](C)CO)C(=O)c2cc(NS(=O)(=O)c3cn(C)cn3)ccc2O1	-20.7[16.7 µM]	1.4	19.7	0.4	0.6	-12.5
CC(=O)C1=C(C)N(Cc2ccc(Br)cc2)C(=S)NC1c1cccc(Cl)c1 (stereo not drawn)	70.0*	9.6	23.8	-0.7	6.3	.
C[C@@H]1CCCCO[C@@H](CN(C)Cc2ccc(C(F)(F)F)cc2)[C@H](C)CN([C@H](C)CO)C(=O)c2cc(NC(=O)C3CCCCC3)ccc2O1	70.6*[16.7 µM]	18.2	10.7	1.2	.	-1.6
COc1ccc2c3c([nH]c2c1)[C@@H](CO)N(C(=O)C1CCCC1)CC31CN(Cc2nccs2)C1	.	12.8	0.5	1.1	.	.
Cc1ccc(S(=O)(=O)N(C)C[C@H]2Oc3ccc(NC(=O)Cn4cnnn4)cc3CC(=O)N([C@H](C)CO)C[C@@H]2C)cc1	1.4[16.7 µM]	-29.1	-4.5	-0.3	.	0.0
Cc1ccc(S(=O)(=O)n2cc(-c3ccccc3)c3ccccc32)cc1	-163.8	59.6*	51.7	1.5	-2.3	-14.0
CCCC(=O)N1CC2(CN(C)C2)c2c(n(C)c3cc(OC)ccc23)[C@@H]1CO	.	2.1	.	-1.7	.	7.7
Cc1ccccc1Cn1nc(C)c(NC(=O)c2noc3c2CC(C(C)(C)C)CC3)c1C (stereo not drawn)	56.3*	.	.	.	0.7	8.8
SMILES	HIV Env fusion	EWS-Fli inh	PAX8 reporter	F508del corr	FN deposition inh	PGC1a acetyl inh
O=C(N/N=C\c1c(O)ccc2ccccc12)c1cncc(Br)c1	21.2	0.4	65.2*	35.4*	4.6	.
Cc1cc2ncn(S(=O)(=O)N3CCCCC3)c2cc1C	83.5*	.	.	.	1.2	-6.2
COc1ccc(CN(C)C[C@H]2OCCCC[C@H](C)Oc3ccc(NS(=O)(=O)c4ccc(OC)cc4)cc3C(=O)N([C@H](C)CO)C[C@@H]2C)cc1	-23.2[16.7 µM]	78.1*	-4.0	-0.5	5.2	9.5
Cn1ccnc1SCc1nc2c(cnn2-c2ccccc2)c(=O)[nH]1	.	2.0	139.8*	-1.5	2.1	.
C[C@H]1CCCCO[C@@H](CN(C)Cc2ccc(C(F)(F)F)cc2)[C@@H](C)CN([C@@H](C)CO)C(=O)c2cc(NC(=O)Nc3ccc(F)cc3)ccc2O1	87.2*[16.7 µM]	18.6	104.9*	2.1	-0.1	-3.5
CS(=O)(=O)c1ccc(C(=O)OCC(=O)NCc2cccs2)cc1[N+](=O)[O-]	4.2	8.0	101.0*	0.9	6.0	-7.0
C[C@@H]1CCCCO[C@@H](CN(C)C(=O)Cc2ccccc2)[C@H](C)CN([C@H](C)CO)C(=O)c2cc(NS(=O)(=O)c3ccc(Cl)cc3)ccc2O1	-0.8[16.7 µM]	2.7	57.5	1.3	1.8	-18.0
CC(Oc1ccccc1Cl)C(=O)Nc1ccc(S(=O)(=O)Nc2nccs2)cc1 (stereo not drawn)	.	8.7	-20.9	8.7*	6.9	.
CCc1ccc(NC(=O)CSc2nc3n[nH]c(C)c3c(=N)n2-c2cccc(OC)c2)cc1	58.7*	.	.	.	-2.0	-10.9
C[C@@H]1CCCCO[C@H](CN(C)Cc2ccc(C(F)(F)F)cc2)[C@@H](C)CN([C@@H](C)CO)C(=O)c2cc(NC(=O)C3CCCCC3)ccc2O1	31.9[16.7 µM]	17.7	34.0	1.0	.	11.8
COc1cc(-c2cc(NC=O)c3ncc(-c4ccc(F)cc4)n3c2)cc(OC)c1OC	-7.2	14.7	18.2	0.9	9.7	-21.1
COc1ccc(S(=O)(=O)N2c3ccc(F)cc3CCC2C)cc1 (stereo not drawn)	-44.9	41.2	77.9*	.	8.3	-119.9
CCCC(=O)N1CCC2(CC1)CN(C(=O)C1CC1)[C@H](CO)c1[nH]c3cc(OC)ccc3c12	.	.	.	1.7	.	3.6
Cc1ccc(OCc2nnc(SCc3ccc(C#N)cc3)n2-c2ccc(C)cc2)cc1	64.7*	.	.	.	.	-8.3
C[C@H](CO)N1C[C@H](C)[C@H](CN(C)C(=O)Nc2ccc(-c3cccs3)cc2)OCc2cnnn2CCCC1=O	27.6	-12.7	72.1*	2.9	0.8	-4.1

Compound activity as filed in PubChem BioAssay.
